zfTRPN1 agonist = zebrafish TRPN1 (NompC) channel agonism; HEK293 zebrafish TRPN1-YFP, Fluo-8 calcium fluorescence; 100% = response to 87 µM carbachol; activation, % at 3 µM; hit rate 0.18% among 220,000; AID 1424;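 active means activation above its plate's cutoff, the mean activation of test wells on that plate plus 3 SD, cut at about 19% in these data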
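Assay system: Zebrafish TRPN1-YFP in HEK293 cells | Incubation: Dye loading 1 h at 37 °C, then 30 min room temperature | Measured by: Kinetic Fluo-8 fluorescence, ex 470-495, em 515-575 nm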
V1aR counter = V1a receptor agonism, counter-screen for OXTR agonists | activation, % at 3 µM | CHO-V1R cells, Fluo-8 calcium fluorescence, agonist mode; 0% DMSO, 100% 3 nM vasopressin | hit rate 0.25% among 320,000 | AID 2797 | P37288;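 active means activation above the mean activation of all tested compounds plus 3 SD, per screening run, cut at about 20% in these data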;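 further: signal is peak over basal fluorescence ratio across a 100 second FLIPR read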
OXTR potentiator = human OXTR potentiation. P30559. CHO-OTR cells, Fluo-8 calcium fluorescence, potentiator mode; 0% = oxytocin EC15, 100% = EC100. activation, % at 3 µM. hit rate 0.061% among 320,000;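 active means activation above that plate's cutoff, the mean activation of tested compounds plus 3 SD, cut at about 6.6% in these data, passing the limit was not always enough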
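assay system = CHO-OTR cells, human receptor | schedule = compound 6 min at room temperature before oxytocin, 100 s read | detection = Fluo-8 intracellular calcium fluorescence, ex 470-495, em 515-575 nm | evaluation = normalized max/min fluorescence ratio, % activation | control set = EC15 oxytocin alone as 0%, 75 nM oxytocin (EC100) as 100%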
TRPML3 ag = human mucolipin-3 channel agonism; Q8TDD5; HEK293 TRPML3-YFP, Fluo-8 calcium fluorescence; 100% = the carbachol control signal; activation, % at 3 µM; hit rate 0.29% among 220,000; AID 1448;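 active means activation above its plate's cutoff, the mean activation of the plate's test wells plus 3 SD, cut at about 12% in these data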
Target sequence (Q8TDD5 whole entry, looked up): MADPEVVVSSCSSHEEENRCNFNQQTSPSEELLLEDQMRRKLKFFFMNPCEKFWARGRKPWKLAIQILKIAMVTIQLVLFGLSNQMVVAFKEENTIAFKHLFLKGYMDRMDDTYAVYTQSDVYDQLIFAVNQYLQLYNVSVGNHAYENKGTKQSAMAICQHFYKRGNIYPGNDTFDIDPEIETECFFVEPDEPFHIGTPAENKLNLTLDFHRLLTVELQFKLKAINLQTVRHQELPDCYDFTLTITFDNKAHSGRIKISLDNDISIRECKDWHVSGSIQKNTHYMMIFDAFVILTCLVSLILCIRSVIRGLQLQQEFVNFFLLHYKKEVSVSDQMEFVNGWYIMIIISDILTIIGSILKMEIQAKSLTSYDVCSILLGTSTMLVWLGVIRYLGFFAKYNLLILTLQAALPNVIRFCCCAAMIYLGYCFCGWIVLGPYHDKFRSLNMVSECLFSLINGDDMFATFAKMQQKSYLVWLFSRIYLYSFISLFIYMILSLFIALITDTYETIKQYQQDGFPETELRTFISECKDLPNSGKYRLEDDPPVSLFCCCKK
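Material: TRPML3-YFP stable HEK293 cells | Dosing: One concentration, 3 µM nominal, 0.3% DMSO | Timing: 125 s total fluorescence read per well | Technique: Fluo-8 calcium dye fluorescence, ex 470-495, em 515-575 nm | Measure: Percent activation from peak-to-basal fluorescence ratio, scaled between DMSO and carbachol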
OXTR ag = agonists of human oxytocin receptor | P30559 | hit rate 0.32% among 320,000 | CHO-OTR cells, Fluo-8 calcium fluorescence; normalized: DMSO 0%, oxytocin 100% | AID 2435 | activation, % at 3 µM;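 active means activation above the mean of all tested compounds plus 3 SD, cutoff set per screening run, cut at about 20% in these data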;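 further: peak over basal fluorescence ratio from a 100 s FLIPR kinetic read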
Large screens that a line does not name were inactive. Rows were chosen to be rich in hits. Some 0.55% of all compounds tested hit in one or more screens of this group.

CCc1cccc(OCC2Cn3c(nc4c3c(=O)[nH]c(=O)n4C)O2)c1 (configuration not stated)	none (no result: zfTRPN1 agonist, TRPML3 ag)
CC(SCc1ccccc1)C(=O)Nc1ccc(F)cc1 (configuration not stated)	none
Cc1cc(N2CCCC2)ccc1/C=C1\NC(=S)N(C)C1=O	V1aR counter 49, OXTR ag 54
COc1ccc(/C=N/Nc2ncnc3sc4c(c23)CCCC4)cc1OC	none
COc1ccc(-[n+]2c(C)cc(/C=C3\Sc4ccccc4N3C)cc2C)cc1	zfTRPN1 agonist 19
CCOC(=O)c1ccc2nc(NC(=O)C(C)C)sc2c1	none
COc1cccc(NC(=O)CSc2nc3c(sc4ccccc43)c(=O)n2CCCN2CCCC2)c1	none (no result: zfTRPN1 agonist, TRPML3 ag)
COc1cc(/C=C2\SC(=S)N(NS(=O)(=O)c3ccc(C)cc3)C2=O)ccc1O	zfTRPN1 agonist 37.5, V1aR counter 39.3, TRPML3 ag 23.8, OXTR ag 24.1
CC1(c2ccc(OC(F)F)cc2)NC(=O)N(CC(=O)Nc2ccc(OC(F)F)cc2)C1=O (configuration not stated)	V1aR counter 28, OXTR ag 40 (no result: zfTRPN1 agonist, TRPML3 ag)
CCS(=O)(=O)c1ccc2oc(SCC(=O)c3c(N)n(C4CC4)c(=O)[nH]c3=O)nc2c1	none (no result: zfTRPN1 agonist, TRPML3 ag)
Cc1cc(NC(=O)CN2C(=O)NC(C)(c3ccc(OC(F)F)cc3)C2=O)no1 (configuration not stated)	none
CC1CCN(C(=O)C2CCN(S(=O)(=O)c3cnc[nH]3)CC2)CC1	none
O=C(NCC(c1ccco1)N1CCCC1)c1ccc(S(=O)(=O)Nc2ccc(F)cc2)cc1 (configuration not stated)	none (no result: zfTRPN1 agonist, TRPML3 ag)
COc1ccc(/C=C2/SC(=S)N(NS(=O)(=O)c3ccccc3)C2=O)cc1	none (no result: zfTRPN1 agonist, TRPML3 ag)
O=C1NC(=S)S/C1=C\C=C\c1ccc([N+](=O)[O-])o1	zfTRPN1 agonist 21 (no result: V1aR counter, OXTR potentiator, OXTR ag)
COc1ccc(N/N=C(\C#N)C(=N)N2CCCCC2)cc1	none
COc1ccc2[nH]c3c(NCCC4=CCCCC4)ncnc3c2c1	zfTRPN1 agonist 19.6 (no result: V1aR counter, OXTR potentiator, OXTR ag)
CC1CN(C(=O)c2ccc(S(=O)(=O)Nc3cccc(C(F)(F)F)c3)cc2)CC(C)O1 (configuration not stated)	V1aR counter 21.4, OXTR ag 25.8 (no result: zfTRPN1 agonist, TRPML3 ag)
COc1ccc(C(=O)NC(=S)NNC(=O)c2ccccc2O)cc1	none (no result: zfTRPN1 agonist, TRPML3 ag)
O=C1c2ccccc2-c2onc3ccc(NCCCn4ccnc4)c1c23	V1aR counter 45, OXTR ag 82
NS(=O)(=O)c1ccc(NCCCn2ccnc2)c([N+](=O)[O-])c1	none (no result: zfTRPN1 agonist, TRPML3 ag)
CCN(CC)c1ccc(/C=C(/C#N)c2nc3ccccc3[nH]2)c(OC(C)C)c1	zfTRPN1 agonist 23.8, V1aR counter 43.8, TRPML3 ag 15.0, OXTR ag 51.4
Cc1cc(C)c(OCC(=O)OC(C)C(=O)NC2CC2)c(C)c1 (configuration not stated)	none (no result: zfTRPN1 agonist, TRPML3 ag)
O=C1CCC/C(=N/NC(=O)c2sc3ccccc3c2Cl)C1	V1aR counter 32
COc1cccc(CN2CC(C(=O)N(C)Cc3ccnc4ccccc34)CCC2=O)c1 (configuration not stated)	none (no result: zfTRPN1 agonist, TRPML3 ag)
Cc1cc(C)c(S(=O)(=O)N2CCN(C(=O)C3COc4ccccc4O3)CC2)c(C)c1 (configuration not stated)	none (no result: zfTRPN1 agonist, TRPML3 ag)
OC(CNC1CCCc2ccccc21)COc1ccc2ccccc2c1 (configuration not stated)	none
CC(C)C[C@H]1CN=C(Nc2ccccc2)N1CCc1ccc(F)cc1	V1aR counter 59.0, OXTR ag 43.6 (no result: zfTRPN1 agonist, TRPML3 ag)
COc1cc(-c2n[nH]c(=S)n2/N=C/c2cccn2C)cc(OC)c1OC	zfTRPN1 agonist 64.2, V1aR counter 51.1, TRPML3 ag 34.6, OXTR ag 72.5
O=C1N/C(=C/c2ccc(N3CCCC3)cc2)C(=O)N1c1ccccc1	none
Cc1onc(-c2ccccc2)c1C(=O)NNC(=S)NC(=O)/C=C/c1cccs1	V1aR counter 24, OXTR ag 29
CCCOc1ccc(C(=O)NNC(=S)NC(=O)c2cc(-c3ccc(Cl)cc3)nc3ccccc23)cc1	none
N#Cc1ccc(NC(=O)Nc2ccc(Oc3ccc(NC(=O)Nc4ccc(C#N)cc4)cc3)cc2)cc1	none
Cn1c(=O)c(C(=O)COc2ccc(C#N)cc2)c(N)n(Cc2ccccc2)c1=O	V1aR counter 28, OXTR ag 32
COc1ccc2noc3c2c1C(=O)c1ccccc1-3	V1aR counter 221, OXTR ag 169 (no result: zfTRPN1 agonist, TRPML3 ag)
N#C/C(=C/c1ccccc1)C(=O)NCc1ccccc1	none
COc1ccc(/C=C(\NC(=O)c2ccc(OC)cc2)C(=O)Nc2ccccc2C(=O)O)cc1	none (no result: zfTRPN1 agonist, TRPML3 ag)
O=C(c1ccc([N+](=O)[O-])cc1)N(Cc1ccc(Cl)cc1)N1C(=O)CCCC1=O	zfTRPN1 agonist 27.3, TRPML3 ag 86.8
O=C1/C(=C/c2ccc(N3CCCC3)cc2)NC(=S)N1C1CC1	V1aR counter 84, OXTR ag 115
CCc1ccccc1NC(=O)CNC(=O)c1ccccc1OCc1c(C)noc1C	none (no result: zfTRPN1 agonist, TRPML3 ag)
O=C(Nc1ccc(Cl)cc1)Nc1ccc(N2CCOCC2)cc1	none
CC(NC(=O)Nc1nnc(C(F)(F)F)s1)(C(F)(F)F)C(F)(F)F	zfTRPN1 agonist 26, TRPML3 ag 21
CC(C)CCNC(=S)Nc1ccc([N+](=O)[O-])cc1	zfTRPN1 agonist 24.3, TRPML3 ag 13.5
O=C(O)/C=C/c1ccc([N+](=O)[O-])o1	none
COc1cccc(NC(=O)Cn2c3ccc(F)cc3c3nc4n(c(=O)c32)CCCS4)c1	none (no result: zfTRPN1 agonist, TRPML3 ag)
O=C(NCCC1CCCCN1S(=O)(=O)c1ccccc1)C(=O)NC1CC1 (configuration not stated)	none (no result: zfTRPN1 agonist, TRPML3 ag)
O=C1CNC(=O)/C(=C\c2ccccc2)N1	none (no result: zfTRPN1 agonist, TRPML3 ag)
CCOc1ccc(NS(=O)(=O)c2ccc(C(=O)N3CCCCCC3)cc2)cc1	none (no result: zfTRPN1 agonist, TRPML3 ag)
COc1ccc(N=Nc2nc3cc(Br)c(Br)cc3n2C)c(OC)c1	zfTRPN1 agonist 25, TRPML3 ag 20
O=C(Nc1nnc(C(F)(F)F)s1)c1ccc(Br)s1	zfTRPN1 agonist 29, TRPML3 ag 19
Cc1onc(-c2ccccc2)c1C(=O)Nc1nncs1	none (no result: zfTRPN1 agonist, TRPML3 ag)
CC1(c2ccc(OC(F)F)cc2)NC(=O)N(CC(=O)Nc2ccc(N3CCCCC3)cc2)C1=O (configuration not stated)	V1aR counter 26.8, OXTR ag 26.6 (no result: zfTRPN1 agonist, TRPML3 ag)
CC(C)(C)OC(=O)C[C@H]1C/C=C\C[C@@H](CC(=O)NCCO)C(=O)N[C@H](Cc2ccccc2)COC1=O	none (no result: zfTRPN1 agonist, TRPML3 ag)
O=C(c1noc2c1CSc1ccccc1-2)N1CCN(c2ccc(Cl)cc2)CC1	none (no result: zfTRPN1 agonist, TRPML3 ag)
Cc1cc(C)c(C(=O)COC(=O)c2nn(C)c(=O)c3ccccc23)cc1C	none (no result: zfTRPN1 agonist, TRPML3 ag)

Assay outcomes as filed in PubChem BioAssay.
